MrgX1 agonist: agonists of human MrgX1 receptor; Q96LB2; MrgX1-HEK293 cells, Fluo-4 calcium fluorescence, agonist mode; hits give high values; B-score at 10 µM; 310,000 compounds, 0.44% hits;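 active = calcium response B-score plate-corrected fluorescence ratio at least 3 library SD, with starting fluorescence B-score inside 5 SD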
Target sequence (Q96LB2 whole entry, looked up): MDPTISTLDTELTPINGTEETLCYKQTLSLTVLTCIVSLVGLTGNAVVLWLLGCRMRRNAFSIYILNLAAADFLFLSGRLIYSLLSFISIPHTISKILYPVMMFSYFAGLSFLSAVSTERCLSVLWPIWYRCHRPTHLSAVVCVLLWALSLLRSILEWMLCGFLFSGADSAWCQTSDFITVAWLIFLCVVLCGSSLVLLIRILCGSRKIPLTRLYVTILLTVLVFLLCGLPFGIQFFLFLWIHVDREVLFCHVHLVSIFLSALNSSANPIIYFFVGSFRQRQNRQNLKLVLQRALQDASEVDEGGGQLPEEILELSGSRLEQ
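times = overnight plating, then 30 min 37 °C plus 30 min room-temperature dye loading | assay system = stable human MrgX1 HEK293 cell line | input = fifteen thousand cells per well | signal = kinetic calcium dye fluorescence, Fluo-4 NW | dosing = compound delivered in addition one of three | read-out = B-scored fluorescence response ratio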
MrgX1 PAM: allosterically activates human MrgX1 receptor signaling | 310,000 compounds, 0.63% hits | MrgX1-HEK293, Fluo-4 calcium flux, FDSS; hits give high values | Q96LB2 | B-score at 10 µM;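 active = plate-corrected calcium response at least 3 library SD above typical, normal starting fluorescence, not activating the receptor alone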;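 also: compound read alongside a low EC10 to EC30 dose of BAM8-22 agonist; peak minus trough fluorescence over baseline measured at the second addition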
RGS4 inh: inhibitors of human RGS4; P49798; HEK293 M3R/RGS4 inducible, Fluo-4 calcium flux; hits give high values; triggered by carbachol at its EC20; B-score at 10 µM; 310,000 compounds, 0.45% hits; AID 463165;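 active = B-score, a plate-corrected calcium signal, over three deviations above library mean, with baseline fluorescence within five deviations of library mean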;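 also: RGS4 expression induced by doxycycline in cells with stable M3 receptor; B-score is computed from the integrated fluorescence ratio over baseline after carbachol; higher B-score means a larger calcium signal and so more RGS4 inhibition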
Target sequence (P49798 whole entry, looked up): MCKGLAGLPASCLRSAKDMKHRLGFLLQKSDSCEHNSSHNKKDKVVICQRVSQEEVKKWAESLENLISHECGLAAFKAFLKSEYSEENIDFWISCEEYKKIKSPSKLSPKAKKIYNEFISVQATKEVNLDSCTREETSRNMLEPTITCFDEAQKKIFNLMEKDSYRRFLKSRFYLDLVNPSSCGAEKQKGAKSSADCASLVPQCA
MrgX1 antag: human MrgX1 receptor antagonism, primary screen | B-score at 10 µM | MRGX1-HEK293 calcium flux, Fluo-4, BAM8-22 antagonism; hits give low values | Q96LB2 | 310,000 compounds, 1.3% hits | AID 588676;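 active = calcium-response B-score plate-corrected more than 3 library SD below zero, starting fluorescence within 5 deviations, no agonist response on first addition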;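 also: peak minus trough fluorescence over baseline after final BAM8-22 challenge near maximal dose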
RGS4 act: potentiators or activators of RGS4; HEK293 M3R/inducible RGS4, carbachol calcium flux Fluo4; hits give low values; B-score at 10 µM; 310,000 compounds, 0.92% hits;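 active = B-score of the integrated calcium signal more than 4 SD below the library mean, with starting fluorescence not abnormally high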;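 also: negative B-score means reduced calcium response which marks RGS4 activation or potentiation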
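test system = M3R-expressing HEK293 line, RGS4 induced by doxycycline | probe or stimulus = carbachol at ECmax as muscarinic agonist stimulus | timing = dye loading 30 min 37 °C, buffer rest 30 min RT | signal = calcium dye Fluo4 fluorescence | evaluation = B score from integrated fluorescence ratio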
RGS4 activ val: confirmation of RGS4 activators; shares compounds with RGS4 act; HEK293 M3R/RGS4 inducible, carbachol calcium flux Fluo4; inhibition, % at 10 µM; 1,100 compounds, 89% hits;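 active = inhibition above 3 SD of the buffer control wells, cut at about 41% in these data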;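 also: signal is the integrated peak-minus-minimum Fluo4 fluorescence over baseline ratio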
RGS4 act ctr: counter-screen for RGS4 activators: effect in non-induced cells | shares compounds with RGS4 act | HEK293 M3R non-induced RGS4, Fluo4 calcium flux; after carbachol challenge at its EC90 | AID 602283 | 1,100 compounds, 82% hits | inhibition, % at 10 µM;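 active = inhibition exceeding 3 SD of buffer-only control wells, cut at about 26% in these data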;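 also: percent drop in integrated peak-minus-baseline over baseline Fluo4 ratio after carbachol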
Starred values were filed as active, the others as inactive; i = inactive; nt = no result given. A selection: hits, their analogues and other compounds. The true share with any hit is near 3.5%.

SMILES | MrgX1 agonist | MrgX1 PAM | RGS4 inh | MrgX1 antag | RGS4 act | RGS4 activ val | RGS4 act ctr
Cc1nc2sc(C)c(C)c2c(=O)o1 | i | i | i | i | -8.48* | 0.0 | 0.0
COc1ccc(C2NC(=O)NC(O)(C(F)(F)F)C2C(=O)c2ccc(F)cc2)cc1 (stereo not drawn) | i | i | i | i | -8.78* | 92.0* | 83.3*
CCC(Cc1ccccc1)NS(=O)(=O)c1c(C)nc2scc(C)n2c1=O (stereo not drawn) | i | i | i | i | i | nt | nt
CCN(C1CCCCC1)S(=O)(=O)c1ccc(S(=O)(=O)N2CCN(CCC#N)CC2)cc1 | i | i | i | i | -9.11* | 90.5* | 64.8*
CC(Oc1ccc(Cl)cc1Cl)C(=O)NNC(=O)c1ccncc1 (stereo not drawn) | i | i | i | i | i | nt | nt
CN(Cc1ccccc1)C(NC(=O)c1ccccc1)C(Cl)(Cl)Cl (stereo not drawn) | i | i | i | i | i | nt | nt
CCN=C1SC(C(=O)Nc2cccc(Br)c2)CC(=O)N1CC (stereo not drawn) | i | i | i | i | -7.84* | 56.0* | 83.8*
Cc1ccc(NC(=O)CC2C(=O)NC3CCCCC3N2C(=O)c2ccc(F)cc2)cc1C (stereo not drawn) | i | i | i | i | i | nt | nt
CCOCCc1nn2c(=O)cc(CSCC(=O)Nc3cc(C)cc(C)c3)nc2s1 | i | i | i | i | i | nt | nt
Cc1ccc2oc(=O)c3cc(C(=O)NCCCN4CCc5ccccc5C4)sc3c2c1 | i | i | i | i | -7.7* | 51.0* | 83.8*
CN(C)c1ccc(/C=N/n2c(-c3ccccc3Br)n[nH]c2=S)cc1 | i | i | i | i | -12* | 93.5* | 93.8*
CC(=O)N(C)c1ccc(NC(=O)Nc2ccc(Cl)cc2)cc1 | i | i | i | i | -8.34* | 93.0* | 67.8*
COc1ccc(C(=O)N/N=C/c2ccc3cccc(OCc4ccccc4)c3n2)cc1 | i | i | i | i | -11.4* | 91.0* | 47.3*
COc1ccc2c(C)c(CCC(=O)NCCCN3CCCC3=O)c(=O)oc2c1C | i | i | i | i | -8.9* | 0.0 | 0.0
COC(=O)c1sccc1NC(=O)c1c(Cl)cnn1C | i | i | i | i | i | nt | nt
Cc1nn(-c2ccc(N3CCCCC3)nn2)c(C)c1CCC(=O)Nc1ccc(F)c(F)c1 | i | i | i | i | -8.47* | 63.5* | 49.3*
CC12CCC(=O)N1C(C(=O)Nc1nc(-c3ccc(F)c(F)c3)cs1)CS2 (stereo not drawn) | i | i | i | i | i | nt | nt
COc1ccc(CCNC(=O)CCOc2cc(C)ccc2C)cc1OC | i | i | i | i | i | nt | nt
CNC(=O)c1cc(NC(=O)CCn2nc(-c3ccc(C)cc3)c3ccccc3c2=O)ccc1OC | i | i | i | i | i | nt | nt
CCN(CC)c1ccc(N=C2C(=O)Nc3ccccc32)cc1 | i | i | i | i | -10.6* | 83.5* | 39.3*
CSc1ccccc1N=CC1=C(O)CC(C)(C)CC1=O | i | i | i | i | i | nt | nt
COc1ccc(-c2nc(-c3ccc(O)cc3O)cs2)cc1OC | nt | nt | i | nt | -11.4* | 78.0* | 50.8*
COc1ccc(N2C(=O)CSC23C(=O)N2CCCc4cccc3c42)cc1 (stereo not drawn) | i | i | i | i | -8.35* | 92.0* | 89.3*
Cc1cccn2c(=O)nc(SCC(=O)NCc3ccc(F)cc3)nc12 | i | i | i | i | i | nt | nt
OCCC1CN(Cc2cnc(N3CCCC3)s2)CCN1C1CCCC1 (stereo not drawn) | i | i | i | i | -7.86* | 70.5* | 26.8*
SMILES | MrgX1 agonist | MrgX1 PAM | RGS4 inh | MrgX1 antag | RGS4 act | RGS4 activ val | RGS4 act ctr
CN(C)CCOC(=O)C1(c2ccccc2)CCCC1 | i | i | i | i | -8.5* | 92.0* | 90.8*
Nc1nc(Nc2cccc(Cl)c2)nc(NCCO)c1[N+](=O)[O-] | i | i | i | i | i | nt | nt
C#CCOCCOCCOCCNc1nc(N2CCN(C(=O)CCCCCCCCCCNC(=O)[C@H](CO)n3cc(CCCSC)nn3)CC2)nc(N2CCN(C(=O)CCCCCCCCCCNC(=O)[C@H](CCCN=C(N)N)n3cc(C[C@@H](C)CC)nn3)CC2)n1 | i | i | nt | i | nt | nt | nt
C(=N\c1nc2ccccc2n1Cc1ccccc1)/c1cccs1 | i | i | i | i | -9.78* | 76.0* | 40.8*
O=S(=O)(Nc1ccccc1)c1ccc(-c2csnn2)cc1 | i | i | i | i | -8.39* | 63.0* | 83.8*
COc1ccc(NC(=S)N2CCN(c3ncccn3)CC2)c(OC)c1 | i | i | i | i | i | nt | nt
Cc1nnc(N2C(=O)C(O)=C(C(=O)c3ccco3)C2c2ccc(F)cc2)s1 (stereo not drawn) | i | i | i | i | i | nt | nt
CC(C)(C)c1cc(CCC(=O)NN)cc(C(C)(C)C)c1O | i | i | i | i | i | nt | nt
CN1CCCN(C(=O)CC(c2ccccc2)c2ccccc2)CC1 | i | i | i | i | -8.11* | 88.5* | 46.8*
Cc1c(CCOC(=O)C23CC4CC(CC(C4)C2)C3)sc[n+]1Cc1ccccc1 | i | i | i | i | -11.6* | 91.5* | 61.3*
C=C(C)COc1ccc(-c2[nH]ncc2Oc2ccccc2OCC)c(O)c1 | i | i | i | i | -7.74* | 91.0* | 91.8*
CCc1ccc(NS(=O)(=O)c2cccc3nsnc23)cc1 | i | i | i | i | -8.56* | 72.5* | 83.8*
COCCNC(=O)c1sc2nc(-c3ccccc3)cn2c1C | i | i | i | i | i | nt | nt
O=C(NNC(=S)NC1CCCCC1)c1sc2ccccc2c1Cl | i | i | i | i | i | nt | nt
Cc1n[nH]c(=O)c2c(NC(=O)CSc3nc4ccccc4c(=O)n3CCCOC(C)C)oc(C)c12 | i | i | i | i | i | nt | nt
